# Reference: ChEMBL document CHEMBL1134769, “Potent and selective nonpeptide inhibitors of caspases 3 and 7” (J Med Chem, 2001)
# Several values for one entry are separate records, joined by “and”; a condition that tells them apart may be missing. Equal values may be shown once. Activity calls are given as the source filed them. The calls are words filed in the database; no cut-off is given here.
# Columns and labels:
# Caspase-3 [1] = molecular target: T1, Caspase-3 (Homo sapiens, UniProt P42574); assay: In vitro inhibition of Caspase-3 in presence of camptothecin induced chondrocyte cell cytosol.
# T1 sequence (P42574 whole entry): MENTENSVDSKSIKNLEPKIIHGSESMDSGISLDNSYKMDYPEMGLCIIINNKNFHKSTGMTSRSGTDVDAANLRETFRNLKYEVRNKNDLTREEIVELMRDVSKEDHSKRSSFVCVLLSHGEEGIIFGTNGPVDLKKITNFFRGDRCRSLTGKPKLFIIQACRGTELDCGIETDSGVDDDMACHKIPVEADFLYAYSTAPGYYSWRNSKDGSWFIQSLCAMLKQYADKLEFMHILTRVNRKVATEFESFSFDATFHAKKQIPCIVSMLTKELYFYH
# In short: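 IC50 measured in cytosol from camptothecin-treated (apoptotic) chondrocytes at 90% of assay volume. Two conditions: the endogenous caspase 3-like activity alone, or with added recombinant human caspase 3 (~10 units/assay). Buffer was 25 mM K+HEPES pH 7.5, 0.1% CHAPS, 50 mM KCl and 5 mM β-mercaptoethanol, with 10 μM Ac-DEVD-AMC. AMC fluorescence was read at 30 °C (ex 360/em 460 nm) with 5% final DMSO.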
# Caspase-3 [2] = molecular target: T1, Caspase-3; assay: In vitro inhibition of Caspase-3 in presence of uninduced chondrocyte cell cytosol
# In short: (§1)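 IC50 against recombinant full-length human caspase 3 (~10 units/assay; 1 unit = 1 pmol AMC/min), with cytosol from uninduced (nonapoptotic) chondrocytes making up 90% of assay volume. Assay buffer was 25 mM K+HEPES pH 7.5, 0.1% CHAPS, 50 mM KCl and 5 mM β-mercaptoethanol, with 10 μM Ac-DEVD-AMC. AMC was read at 30 °C (ex 360/em 460 nm) with 5% final DMSO.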
# Caspase-3 [3] = molecular target: T1, Caspase-3; assay: Inhibition of recombinant human caspase-3
# C20/A4 [4] = assay: In vitro inhibition of Chondrocyte cell line C20/A4 apoptosis at 10 uM of compound; assay type: functional, Homo sapiens
# In short: (§2)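 Immortalized human chondrocyte line C20/A4 seeded at 20 000 cells/well overnight, then exposed 24 h to 4 μg/mL camptothecin with or without compound. Floating and adherent cells combined and lysed 30 min at 4 °C, then clarified at 14000g. Mono- and oligonucleosome DNA fragments measured by cell death ELISA; result expressed as % inhibition of apoptosis.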
# C20/A4 [5] = assay: In vitro inhibition of Chondrocyte cell line C20/A4 apoptosis at 25 uM of compound; assay type: functional, Homo sapiens; in short: as §2
# Caspase-3 [6] = molecular target: T1, Caspase-3; assay: In vitro inhibition of Caspase-3 in presence of naive chondrocyte cell cytosol; in short: as §1
# Jurkat (Homo sapiens) [7] = assay: In vitro inhibition of Jurkat cell apoptosis at 10 uM of compound
# Jurkat (Homo sapiens) [8] = assay: In vitro inhibition of Jurkat cell apoptosis at 50 uM of compound
# C20/A4 [9] = assay: In vitro inhibition of Chondrocyte cell line C20/A4 apoptosis at 10 uM of compound; Not active; assay type: functional, cell-based; settings: Homo sapiens; in short: as §2
# C20/A4 [10] = assay: In vitro inhibition of Chondrocyte cell line C20/A4 apoptosis at 25 uM of compound; Not active; assay type: functional, cell-based; settings: Homo sapiens; in short: as §2
# Caspase-4 = molecular target: T2, Caspase-4 (Homo sapiens, UniProt P49662); assay: Inhibitory activity against caspase-4; settings: read-out: Ki app
# T2 sequence (P49662 whole entry): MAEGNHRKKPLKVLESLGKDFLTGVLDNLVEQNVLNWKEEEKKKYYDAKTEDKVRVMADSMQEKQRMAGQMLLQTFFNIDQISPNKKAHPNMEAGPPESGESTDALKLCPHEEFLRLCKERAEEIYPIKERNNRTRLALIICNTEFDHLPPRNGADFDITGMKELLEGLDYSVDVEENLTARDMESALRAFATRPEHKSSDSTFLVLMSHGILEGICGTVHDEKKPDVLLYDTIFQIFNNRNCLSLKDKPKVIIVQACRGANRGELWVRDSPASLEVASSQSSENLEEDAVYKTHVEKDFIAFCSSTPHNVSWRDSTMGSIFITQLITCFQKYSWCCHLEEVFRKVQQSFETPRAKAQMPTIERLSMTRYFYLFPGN
# In short: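 Recombinant full-length human caspase 4, ~10 units/assay, in potassium acetate pH 5.8 with 1 mM EDTA, 10% sucrose, 0.1% CHAPS and 5 mM β-mercaptoethanol. Substrate 100 μM Ac-LEED-AMC. Read at 360/460 nm, 30 °C, 5% final DMSO. Single-dose screen (typically 5–50 μM), then IC50 curves for actives.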
# Caspase-6 = molecular target: T3, Caspase-6 (Homo sapiens, UniProt P55212); assay: Inhibitory activity against Caspase-6; settings: read-out: Ki app
# T3 sequence (P55212 whole entry): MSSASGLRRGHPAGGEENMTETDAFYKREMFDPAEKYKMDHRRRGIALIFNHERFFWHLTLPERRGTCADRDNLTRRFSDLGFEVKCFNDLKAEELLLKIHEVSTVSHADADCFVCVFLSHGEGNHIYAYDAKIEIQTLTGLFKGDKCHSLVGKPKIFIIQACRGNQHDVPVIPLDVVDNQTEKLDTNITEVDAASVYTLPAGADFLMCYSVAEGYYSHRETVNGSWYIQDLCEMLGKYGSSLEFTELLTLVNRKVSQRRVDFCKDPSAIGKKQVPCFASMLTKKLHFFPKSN
# In short: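 Recombinant full-length human caspase 6 (~10 units/assay) in 50 mM Tris-HCl pH 7.4 with 0.1% CHAPS, 1.5 mM MgCl2, 1 mM EDTA and 5 mM β-mercaptoethanol. Substrate 10 μM Ac-DEVD-AMC. AMC monitored at 360/460 nm, 30 °C, final DMSO 5%. Single-dose screen (typically 5–50 μM), then IC50 determination.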
# Caspase-1 = molecular target: T4, Caspase-1 (Homo sapiens, UniProt P29466); assay: Inhibitory activity against caspase-1; settings: read-out: Ki app
# T4 sequence (P29466 whole entry): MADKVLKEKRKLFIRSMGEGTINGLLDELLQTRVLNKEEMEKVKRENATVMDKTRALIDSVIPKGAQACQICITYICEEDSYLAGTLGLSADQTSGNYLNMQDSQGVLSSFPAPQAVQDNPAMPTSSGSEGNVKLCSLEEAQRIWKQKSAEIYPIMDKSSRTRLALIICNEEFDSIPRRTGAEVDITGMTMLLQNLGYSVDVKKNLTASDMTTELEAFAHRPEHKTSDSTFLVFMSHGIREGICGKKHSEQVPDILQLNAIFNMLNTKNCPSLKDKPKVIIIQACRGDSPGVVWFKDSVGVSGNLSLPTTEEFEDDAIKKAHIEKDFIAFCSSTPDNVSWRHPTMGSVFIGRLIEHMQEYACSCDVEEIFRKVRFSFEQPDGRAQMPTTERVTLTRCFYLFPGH
# In short: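 Recombinant full-length human caspase 1, ~10 units/assay, in 25 mM K+HEPES pH 7.5 with 10% sucrose, 0.1% CHAPS and 5 mM β-mercaptoethanol. Substrate 10 μM Ac-YVAD-AMC. AMC read at 360/460 nm, 30 °C, with 5% final DMSO. Single-dose screen (typically 5–50 μM), followed by IC50 curves for active compounds.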
# Caspase-8 = Caspase-8 (Homo sapiens, UniProt Q14790); assay: Inhibitory activity against Caspase-8; settings: read-out: Ki app
# Sequence of Caspase-8 (Q14790 217-374 limits assumed): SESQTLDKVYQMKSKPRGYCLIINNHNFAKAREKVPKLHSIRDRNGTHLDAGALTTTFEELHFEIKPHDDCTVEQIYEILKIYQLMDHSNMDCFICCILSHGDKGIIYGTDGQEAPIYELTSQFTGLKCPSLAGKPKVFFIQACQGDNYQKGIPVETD
# Sequence of Caspase-8 (Q14790 385-479 limits assumed): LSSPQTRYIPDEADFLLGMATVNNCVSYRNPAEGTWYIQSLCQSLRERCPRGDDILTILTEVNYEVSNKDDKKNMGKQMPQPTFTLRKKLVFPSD
# In short: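 Recombinant full-length human caspase 8, ~10 units/assay, in Na+MOPS pH 7.5 with 10% glycerol, 0.25 mM EDTA and 5 mM β-mercaptoethanol. Substrate 10 μM Ac-IETD-AMC. Fluorescence at 360/460 nm, 30 °C, 5% final DMSO. Compounds screened at a single dose (typically 5–50 μM), then full IC50 curves for actives.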
# Caspase-9 = molecular target: T5, Caspase-9 (Homo sapiens, UniProt P55211); assay: Inhibitory activity against Caspase-9; settings: read-out: Ki app
# T5 sequence (P55211 whole entry): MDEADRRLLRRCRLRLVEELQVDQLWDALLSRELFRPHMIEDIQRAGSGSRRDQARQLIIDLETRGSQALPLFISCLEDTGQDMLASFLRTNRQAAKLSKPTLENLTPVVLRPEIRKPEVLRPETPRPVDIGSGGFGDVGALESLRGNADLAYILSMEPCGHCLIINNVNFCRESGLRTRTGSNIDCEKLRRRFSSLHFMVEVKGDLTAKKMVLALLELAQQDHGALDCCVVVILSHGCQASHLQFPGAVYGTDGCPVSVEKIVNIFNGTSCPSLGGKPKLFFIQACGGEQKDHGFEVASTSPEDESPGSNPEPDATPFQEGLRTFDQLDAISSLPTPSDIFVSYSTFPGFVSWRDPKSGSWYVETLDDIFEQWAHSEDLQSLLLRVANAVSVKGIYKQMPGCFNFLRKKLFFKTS
# Caspase-3 [11] = molecular target: T1, Caspase-3; assay: Inhibitory activity against caspase-3; settings: read-out: Ki app
# In short: (§3)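 Recombinant full-length human caspase 3 or 7, ~10 units/assay (1 unit = 1 pmol AMC/min). Substrate 10 μM Ac-DEVD-AMC. AMC fluorescence at 360/460 nm, 30 °C, with 5% final DMSO. Single-dose screen (typically 5–50 μM), then IC50 curves; repeated IC50s had CVs typically <30%.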
# Caspase-2 = molecular target: T6, Caspase-2 (Homo sapiens, UniProt P42575); assay: Inhibitory activity against caspase-2; settings: read-out: Ki app
# T6 sequence (P42575 whole entry): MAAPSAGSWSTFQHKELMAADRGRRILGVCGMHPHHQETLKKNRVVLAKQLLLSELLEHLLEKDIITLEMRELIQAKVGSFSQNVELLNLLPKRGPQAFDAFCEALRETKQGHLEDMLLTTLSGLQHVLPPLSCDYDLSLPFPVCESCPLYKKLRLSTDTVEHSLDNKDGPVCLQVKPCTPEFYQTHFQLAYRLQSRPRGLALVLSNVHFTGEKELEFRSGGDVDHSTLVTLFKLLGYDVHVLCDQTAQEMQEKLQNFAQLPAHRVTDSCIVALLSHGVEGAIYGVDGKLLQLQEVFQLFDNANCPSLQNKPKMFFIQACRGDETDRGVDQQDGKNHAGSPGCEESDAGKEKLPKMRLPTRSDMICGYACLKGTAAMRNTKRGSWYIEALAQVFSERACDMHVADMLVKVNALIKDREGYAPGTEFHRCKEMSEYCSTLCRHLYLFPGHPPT
# In short: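 Recombinant full-length human caspase 2 (~10 units/assay) in 50 mM sodium acetate pH 6.2 with 10% glycerol, 0.25 mM EDTA and 5 mM β-mercaptoethanol. Substrate 25 μM Ac-VDVAD-AMC. Fluorescence at 360/460 nm, 30 °C, final DMSO 5%. Compounds screened at a single dose (typically 5–50 μM), then full IC50 curves where activity was seen.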
# Caspase-7 = molecular target: T7, Caspase-7 (Homo sapiens, UniProt P55210); assay: Inhibitory activity against Caspase-7; settings: read-out: Ki app; in short: as §3
# T7 sequence (P55210 whole entry): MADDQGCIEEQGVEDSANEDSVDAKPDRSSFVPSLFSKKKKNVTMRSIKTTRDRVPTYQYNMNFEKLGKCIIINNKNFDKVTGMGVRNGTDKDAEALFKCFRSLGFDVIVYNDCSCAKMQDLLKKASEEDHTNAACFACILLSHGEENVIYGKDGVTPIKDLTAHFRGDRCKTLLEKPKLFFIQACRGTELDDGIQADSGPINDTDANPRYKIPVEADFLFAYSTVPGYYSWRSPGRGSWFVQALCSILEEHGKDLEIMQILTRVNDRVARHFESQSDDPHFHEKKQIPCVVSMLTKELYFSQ
SMILES,IC50 (Caspase-3 [3]),Ki (Caspase-4),Ki (Caspase-6),Ki (Caspase-1),Ki (Caspase-8),Ki (Caspase-9),Ki (Caspase-3 [11]),Ki (Caspase-2),Ki (Caspase-7),Inhibition (C20/A4 [4]),Inhibition (C20/A4 [5]),Inhibition (Jurkat (Homo sapiens) [7]),Inhibition (Jurkat (Homo sapiens) [8]),other results
O=C1C(=O)N(Cc2ccncc2)c2ccc(S(=O)(=O)N3CCC[C@H]3COc3ccccc3)cc21,–,–,–,–,–,–,–,–,–,64%,89%,–,–,–
CN1C(=O)C(=O)c2ccccc21,> 50 µM,–,–,–,–,–,–,–,–,–,–,–,–,–
CN1C(=O)C(=O)c2cc([N+](=O)[O-])ccc21,1 µM,4 µM,1.7 µM,12 µM,> 50 µM,7.2 µM,0.5 µM,> 50 µM,0.29 µM,–,–,–,–,–
C=CCN1C(=O)C(=O)c2cc(S(=O)(=O)N3CCC[C@H]3COc3ccccc3)ccc21,–,–,–,–,–,–,–,–,–,71%,95%,60%,89%,–
O=C1Nc2ccc(S(=O)(=O)N3CCCC3C(=O)Nc3ccccc3)cc2C1=O (centres undefined),0.14 µM,–,–,–,–,–,–,–,–,–,–,–,–,–
CN1C(=O)C(=O)c2cc(C(=O)O)ccc21,> 50 µM,–,–,–,–,–,–,–,–,–,–,–,–,–

# Continued, in another order:
IC50 (Caspase-3 [3]),Ki (Caspase-4),Ki (Caspase-6),Ki (Caspase-1),Ki (Caspase-8),Ki (Caspase-9),Ki (Caspase-3 [11]),Ki (Caspase-2),Ki (Caspase-7),SMILES,Inhibition (C20/A4 [4]),Inhibition (C20/A4 [5]),Inhibition (Jurkat (Homo sapiens) [7]),Inhibition (Jurkat (Homo sapiens) [8]),other results
30 µM and 47 µM,–,–,–,–,–,–,–,–,CN1C(=O)C(=O)c2cc(S(=O)(=O)N3CCC[C@H]3COc3ccccc3)ccc21,48%,85%,41%,92%,IC50 (Caspase-3 [1]): 0.84 µM; IC50 (Caspase-3 [2]): 7.5 µM; IC50 (Caspase-3 [6]): 7.5 µM
18 µM,–,–,–,–,–,–,–,–,COC[C@H]1CCCN1S(=O)(=O)c1ccc2c(c1)C(=O)C(=O)N2,–,–,15%,22%,NA (C20/A4 [9]): inactive; NA (C20/A4 [10]): inactive
0.25 µM,5 µM,1 µM,18 µM,31 µM,5 µM,0.13 µM,> 25 µM,0.17 µM,O=C1C(=O)N(Cc2ccccc2)c2ccc([N+](=O)[O-])cc21,–,–,–,–,–
2.8 µM,> 50 µM,> 50 µM,9 µM,> 50 µM,12 µM,1.4 µM,> 50 µM,3 µM,O=C1Nc2ccc(S(=O)(=O)N3CCCC3)cc2C1=O,–,–,–,–,–
